Screening results: PubChem, several laboratories
HIV Rev-RRE inh – HIV-1 Rev-RRE binding inhibitors, primary screen, biochemical, FRET, protein-RNA interaction; P05866; Rev peptide-RRE RNA binding; inhibition, % at 8 µM; 97,000 compounds, 0.79% hits; AID 704, 2007;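 active = inhibition above the screen-wide mean plus 3 SD, cut at about 35% in these data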;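 note: 0% = median DMSO wells and 100% = median Neomycin B control wells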
Target sequence (P05866 whole entry, looked up): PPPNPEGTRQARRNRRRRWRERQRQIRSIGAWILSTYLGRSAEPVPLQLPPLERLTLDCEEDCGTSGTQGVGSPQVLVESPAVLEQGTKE
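assay system = Cy5-tagged RRE RNA duplex with fluorescein-tagged Rev peptide | incubation = 5 + 15 min at 25 °C | also added = labelled Rev peptide | measure = % inhibition of FRET ratio versus controls | benchmarks = DMSO wells as 0% and neomycin B wells as 100% inhibition | measured by = FRET fluorescence readout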
PLK1 PBD inh – Plk1 polo box domain binding inhibitors, primary screen, biochemical, fluorescence polarization | 97,000 compounds, 0.13% hits | Plk1 PBD phosphopeptide binding | inhibition, %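 (tested at about 20 µM)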 | Serine/threonine-protein kinase PLK1 (Homo sapiens), P53350; in the data active = inhibition above about 34%, passing the limit was not always enough
FAK inh – FAK kinase inhibitors, primary screen, biochemical | biochemical FAK kinase activity assay | Focal adhesion kinase 1 (Homo sapiens), Q05397 | inhibition, %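 (tested at 7 µM)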 | 97,000 compounds, 0.84% hits; in the data active = inhibition above about 19%;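 note: 0% = DMSO and 100% = reference compound high control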
Cav32 inh – Cav3.2 calcium influx blockers – cell-based, Fluo-4 calcium fluorescence, FDSS, MLSMR library, primary screen. Cav3.2-expressing cells; stronger effect = lower value. B-score at 10 µM. Voltage-dependent T-type calcium channel subunit alpha-1H (Homo sapiens), O95180. AID 449739, 2010. 100,000 compounds, 4% hits;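 active = single-dose well whose peak fluorescence ratio is a statistical outlier from its plate by either plate-standardised score or position-corrected B-score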
PLK1 kinase inh – human PLK1 kinase inhibitors, primary screen, biochemical, TR-FRET. recombinant PLK1 kinase, TR-FRET peptide phosphorylation. inhibition, % at 10 µM. 97,000 compounds, 0.53% hits;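 active = inhibition of 50% or more in the single-concentration screen; inactive = inhibition below 50%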;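 note: 0% = DMSO max control and 100% = H-89 dihydrochloride min control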
EphB4 antag – EphB4-ephrin-B2 interaction antagonists, primary screen, biochemical, TNYL-RAW peptide probe, fluorescence polarization. Ephrin type-B receptor 4 (Homo sapiens), P54760. EphB4 LBD / TNYL-RAW-Alexa532 peptide. inhibition, % at 7 µM. 97,000 compounds, 0.15% hits. AID 720, 2007;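 active = inhibition above the screen-wide mean inhibition plus 3 SD, cut at about 15% in these data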;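 note: 0% = DMSO wells and 100% = excess unlabeled TNYL-RAW peptide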
Numbers without * were called inactive; x = no result given; [ ] = another dose, or the depositor's remark. Compounds with a hit are over-represented: about 5.3% of the library has one in this group of screens.

SMILES	HIV Rev-RRE inh	PLK1 PBD inh	FAK inh	Cav32 inh	PLK1 kinase inh	EphB4 antag
Cn1c(CSCc2ccc(F)cc2)nnc1SCC(=O)Nc1nccs1	7	0	2	-0.064	52*	3
C=CCn1c(C)cc(C(=O)CN2C(=O)NC3(CCCc4ccccc43)C2=O)c1C (centres undefined)	5	-6	1	-0.82	-3	3
Cc1cc(C)n(-c2nnc(C)n2/N=C/c2ccccc2OCc2ccccc2Cl)n1	6	-13	2	-5.6*	-8	3
CCCCCCN1C=CC(=C/C=C(\C#N)C(=O)OCC)C=C1	139*[fluorescence artefact?]	-229	18	-3.3*	-47	-1
Cc1ccc(OCC(=O)OCC(=O)c2c(N)n(C)c(=O)n(C)c2=O)cc1C	10	-32	1	1.1	8	4
CCc1nc(SCC(=O)N2CCC(Cc3ccccc3)CC2)c2c(=O)n(C)c(=O)n(C)c2n1	8	-13	-10	1.7	-9	1
O=C(Nc1cccc(F)c1)C1CC(=O)N(c2ccc(Br)cc2)C1 (centres undefined)	11	2	-1	-5.4*	-8	-5
Cc1ccc(Cl)cc1NC(=O)Cn1cc2c(n1)CCCC2	5	-26	1	-1.4	-14	-13
C=CCn1c(SCC(=O)Nc2ccc3c(c2)OCO3)nnc1-c1cc(Br)ccc1O	7	-1	2	-6.6*	-7	-3
Cc1ccc2nc(/C(C#N)=C\c3ccc([N+](=O)[O-])o3)[nH]c2c1	64*[fluorescence artefact?]	-65	13	-1.1	-32	-2
NC(=O)NOCc1ncc(C(F)(F)F)cc1Cl	6	39	2	0.076	-8	4
C[C@H]1O[C@H](O[C@H]2[C@H](O)[C@@H](O)[C@@H](O[C@H]3[C@H](O)[C@@H](O)C(O)O[C@@H]3CO)O[C@@H]2CO)[C@H](O)[C@@H](O)[C@@H]1N[C@H]1C=C(CO)[C@@H](O)[C@H](O)[C@H]1O (some centres undefined)	x	x	x	0.19	x	x
CCC(C)(C)n1nnnc1C(c1ccncc1)N1CCC(Cc2ccccc2)CC1 (centres undefined)	0	11	3	-3.7*	-4	1
CCCCCNC(=O)C(C#N)c1nc2ccccc2nc1N1CCCC1 (centres undefined)	6	-5	-2	-7.1*	-4	-9
CC(NC(=O)Nn1cnnc1)(C(F)(F)F)C(F)(F)F	7	18	-3	0.23	-7	2
CS(=O)(=O)N(CC(=O)Nc1ccc(CC#N)cc1)c1ccc(C23CC4CC(CC(C4)C2)C3)cc1	0	-12	-4	-3.6	-10	-4
CCOC(=O)C1CCN(C(c2cc3ccc(C)cc3[nH]c2=O)c2nnnn2C2CCCCC2)CC1 (centres undefined)	6	24	-4	-3.3	5	-3
C/C(CC1CC2=C(CC1(C)C)C(C)(C)CCC2)=N\NC(N)=S (centres undefined)	-2	-4	-2	-3.1	-8	-22
Cc1ccc(C(=O)CC2(O)C(=O)N(Cc3ccccc3)c3ccccc32)o1 (centres undefined)	6	4	0	-1.4	-7	8
c1ccc(CNc2ccc3c(c2)ncn3C2CCCCC2)nc1	-3	13	4	-0.08	0	-9
O=C(Nc1ccccc1)c1nnn(Cc2ccccc2)c1NC(=O)C(F)(F)F	-2	-34	-1	-8.4*	-4	4
CCN(CC)S(=O)(=O)c1cccc(-c2nnc(SCCOc3ccccc3)o2)c1	11	-5	-1	-4.2*	-8	-1
O=C(c1cccs1)N(CC1CCCO1)c1nc(-c2ccccc2)cs1 (centres undefined)	7	7	0	-0.82	-8	-13
Cc1cccc(NC(=O)Cn2cnc3ccccc3c2=O)c1C	4	16	1	1.4	2	1
OCc1nc2ccccc2n1CC(O)Cn1ccc2ccccc21 (centres undefined)	0	28	0	-0.019	-14	-6
SMILES	HIV Rev-RRE inh	PLK1 PBD inh	FAK inh	Cav32 inh	PLK1 kinase inh	EphB4 antag
CC(C)NS(=O)(=O)c1ccc(OCC(=O)Nc2cccc3ccccc23)cc1	9	-23	-1	-3.6*	-8	-5
COC(=O)c1ccc2c(c1)C(C)(C)C(/C=C/c1ccccc1O)=[N+]2C	79*[fluorescence artefact?]	8	7	-3.7*	-14	-52
COC(=O)[C@@]1(Cc2ccc(F)cc2)[C@H]2c3cc(C(=O)N(C)C)n(Cc4nc5ccccc5[nH]4)c3C[C@H]2CN1C(=O)c1ccccc1	x	x	x	-2.3	x	x
CCOC(=O)N1CCC(n2c(SCC(=O)OCc3ccccc3)nc3ccsc3c2=O)CC1	-1	4	-2	-4*	-6	-1
CCC(c1nnc(SCC(=O)NCCc2ccc(Cl)cc2Cl)o1)N(C)C (centres undefined)	16	-24	-1	-0.053	-12	4
O=C(Nc1ccccc1C(=O)NC(Cc1ccccc1)C(=O)NC1CCCCCC1)c1ccccc1 (centres undefined)	7	-4	6	-5.3*	-11	0
COc1ccc(N=C2S/C(=C\c3ccc(N4CCOCC4)o3)C(=O)N2CCc2c[nH]c3ccccc23)cc1	131*[fluorescence artefact?]	-131	0	-2.7	-15	1
Fc1ccc(Br)cc1C1C=C(c2ccc(Br)s2)Nc2ncnn21 (centres undefined)	x	x	x	-2.9*	x	x
O=[N+]([O-])c1cccc(N=NN(CCO)c2cccc([N+](=O)[O-])c2)c1	11	-6	1	-0.18	7	2
O=C(Nc1cccc(O)c1)c1cnn2cccnc12	3	-6	3	-3.8	57*	-4
CC1CCN(C(=O)CN(c2ccc(Cl)c(C(F)(F)F)c2)S(C)(=O)=O)CC1	12	31	-2	-1.2	-10	1
Cc1ccc(-c2nn(-c3cc(Cl)ccc3[N+](=O)[O-])c(=O)c3ccccc23)cc1C	5	-8	-5	-4.6*	-9	-7
COc1cccc(-c2nn(-c3ccccc3)cc2C(=O)Nc2nccs2)c1	2	10	-1	-5.2*	-4	1
CCCCNC(=S)NNC(=O)c1ccco1	5	16	3	x	-13	-1
Cn1c(CSCc2ccc(Cl)cc2)nnc1SCC(=O)Nc1nccs1	3	-4	-1	-0.33	13	3
NC(=O)CC(NC(=O)c1ccccc1)c1ccc(NC2CCCC2)c([N+](=O)[O-])c1 (centres undefined)	x	x	x	0.38	x	x
CCOC(=O)N1CCC(n2c(SCC(=O)NCc3ccccc3)nc3ccccc3c2=O)CC1	2	15	-6	-1.1	-9	16*
COC(=O)C1=C(C)N=C2SC(C)C(=O)N2C1/C=C/c1ccccc1OC (centres undefined)	12	-6	1	-7.4*	-12	0
O=C(CSc1ncn[nH]1)N1N=C2/C(=C/c3ccco3)CCCC2C1c1ccco1 (centres undefined)	6	3	2	-4.1*	-7	-1
CCCCCC(=O)OC(CN1CCCCC1)CN1CCCC1=O (centres undefined)	3	22	-4	-0.19	-6	-3
Cc1cc2nc(C)c(Cc3ccccc3)c(=O)n2[nH]1	4	-7	-3	x	3	-3
